Data set [1] relates to Mycobacterium avium. The data set is described as follows: Antimycobacterial activity against pyrazinamide-resistant Mycobacterium avium CNCTC My 152/73 after 5 days by microplate alamar blue assay. Format: functional. The following applies: CNCTC My 152/73, 120 h. The essentials: (§1)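 Microplate alamar blue assay run at pH 5.6, using conditions optimized for pyrazinamide. Strains came from the Czech National Collection of Type Cultures. MIC was read in µg/mL and converted to µM using molecular weight.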

Data set [2] in a line: Lipophilicity, log K of the compound by HPLC analysis. The data set is classed as physicochemical.
Data set [3] deals with Mycobacterium avium. The data set can be described thus: Antimycobacterial activity against pyrazinamide-resistant Mycobacterium avium CNCTC My 80/72 after 5 days by microplate alamar blue assay. The following applies: CNCTC My 80/72, 120 h. The data set is classed as functional. In outline: as §1
For the next data set, the system named is Mycobacterium kansasii. The data set is described as follows: Antimycobacterial activity against pyrazinamide-resistant Mycobacterium kansasii CNCTC My 235/80 after 5 days by microplate alamar blue assay. Format: functional. Conditions: CNCTC My 235/80, 120 h. The essentials:
as §1

Data set [4] concerns Mycobacterium tuberculosis. The data set is described as follows: Antimycobacterial activity against Mycobacterium tuberculosis H37Rv CNCTC My 331/88 after 5 days by microplate alamar blue assay. Format: functional. Conditions: H37Rv CNCTC My 331/88, 120 h. The essentials:
as §1

In data set [5] the test system is Trichophyton mentagrophytes. The data set is described as follows: Antifungal activity against Trichophyton mentagrophytes 445 after 72 to 120 hrs by microdilution broth method. The data set is classed as functional, organism-based.
For the next data set, the system named is Lichtheimia corymbifera. The data set is described as follows: Antifungal activity against Absidia corymbifera 272 after 72 to 120 hrs by microdilution broth method. Format: functional, organism-based.
For the next data set, the system named is Aspergillus fumigatus. The data set is described as follows: Antifungal activity against Aspergillus fumigatus 231 after 72 to 120 hrs by microdilution broth method. Format: functional, organism-based.
Another data set relates to Nakaseomyces glabratus. The data set can be described thus: Antifungal activity against Candida glabrata 20/I after 72 to 120 hrs by microdilution broth method. The data set is classed as functional, organism-based.
The subject of the next data set is Trichosporon asahii. The data set is described as follows: Antifungal activity against Trichosporon asahii 1188 after 72 to 120 hrs by microdilution broth method. The data set is classed as functional, organism-based.
For a further data set, the system named is Pichia kudriavzevii. The data set is described as follows: Antifungal activity against Candida krusei E28 after 72 to 120 hrs by microdilution broth method. The data set is classed as functional, organism-based.
In another data set the test system is Candida tropicalis. The data set can be described thus: Antifungal activity against Candida tropicalis 156 after 72 to 120 hrs by microdilution broth method. The data set is classed as functional, organism-based.
In the next data set the test system is Candida albicans. The data set can be described thus: Antifungal activity against Candida albicans ATCC 44859 after 72 to 120 hrs by microdilution broth method. The data set is classed as functional, organism-based.
The test system of data set [6] is Trichophyton mentagrophytes. The data set is described as follows: Antifungal activity against Trichophyton mentagrophytes after 72 to 120 hrs by microdilution broth method. The data set is classed as functional, organism-based.
Data set [7] concerns Staphylococcus epidermidis. The data set can be described thus: Antibacterial activity against Staphylococcus epidermidis H 6966/08 after 48 hrs by microdilution broth method. Format: functional. The essentials: (§2)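 Antibacterial screen with compound concentrations up to a highest level of 500 µM. Results expressed as MIC in µM.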
Data set [8] has as its system Klebsiella pneumoniae. The data set can be described thus: Antibacterial activity against ESBL positive Klebsiella pneumoniae J 14368/08 after 24 to 48 hrs by microdilution broth method. The data set is classed as functional, organism-based. The essentials: as §2
The test system of data set [9] is Klebsiella pneumoniae. The data set can be described thus: Antibacterial activity against Klebsiella pneumoniae D 11750/08 after 24 to 48 hrs by microdilution broth method. Format: functional, organism-based. The essentials:
as §2

For a further data set, the system named is Enterococcus sp. The data set can be described thus: Antibacterial activity against Enterococcus sp. J 14365/08 after 24 to 48 hrs by microdilution broth method. The data set is classed as functional, organism-based. The essentials: as §2
The subject of data set [10] is Staphylococcus epidermidis. The data set can be described thus: Antibacterial activity against methicillin-resistant Staphylococcus epidermidis H 5996/08 after 24 to 48 hrs by microdilution broth method. The data set is classed as functional, organism-based.
The subject of the next data set is Pseudomonas aeruginosa. The data set is described as follows: Antibacterial activity against Pseudomonas aeruginosa CCM 1961 after 24 to 48 hrs by microdilution broth method. The data set is classed as functional, organism-based. In outline:
as §2

The subject of the next data set is Escherichia coli. The data set is described as follows: Antibacterial activity against Escherichia coli CCM 4517 after 24 to 48 hrs by microdilution broth method. The data set is classed as functional, organism-based. The essentials: as §2
The subject of another data set is Staphylococcus aureus. The data set can be described thus: Antibacterial activity against Staphylococcus aureus CCM 4516/08 after 24 to 48 hrs by microdilution broth method. Format: functional, organism-based. In outline: as §2
For data set [11], the system named is Staphylococcus epidermidis. The data set is described as follows: Antibacterial activity against Staphylococcus epidermidis H 6966/08 up to 500 uM after 24 to 48 hrs by microdilution broth method. Format: functional, organism-based. The essentials:
as §2

In brackets after ≈: the same amount, converted by molar mass. Activity calls are given as the source filed them. The rule behind the calls is not given here.

Seven compounds from ChEMBL document CHEMBL3102810, “Alkylamino derivatives of pyrazinamide: synthesis and antimycobacterial evaluation” (Bioorg Med Chem Lett, 2014) can be followed below.

Regarding `CCCCCCCNc1cncc(C(N)=O)n1`, the MIC in the data set on Mycobacterium avium [1] turned out to be 100 µg/mL (≈ 423 µM); in the data set with Mycobacterium avium [3], 100 µg/mL (≈ 423 µM); in the data set on Mycobacterium kansasii, 212 µM; in [4] it was 106 µM. In addition, the “log K” value in data set [2] amounted to 0.4273. The result (in data set [5]; with Lichtheimia corymbifera; in the data set on Aspergillus fumigatus; in the data set on Nakaseomyces glabratus; with Trichosporon asahii; in the data set on Pichia kudriavzevii) was inactive. Moreover, the outcome (with Candida tropicalis; in the data set with Candida albicans; in data set [6]; in data set [7]; in the data set with Klebsiella pneumoniae [8]; in the data set with Klebsiella pneumoniae [9]) was inactive. Further, the result (with Enterococcus sp.; in [10]; in the data set with Pseudomonas aeruginosa; in the data set with Escherichia coli; with Staphylococcus aureus; in data set [11]) was inactive.

For `CCCCCNc1cncc(C(N)=O)n1`, the MIC in the data set on Mycobacterium avium [1] is greater than 100 µg/mL; against Mycobacterium avium [3], greater than 100 µg/mL; against Mycobacterium kansasii it was greater than 100 µg/mL; in data set [4] it was 100 µg/mL. Also, the “log K” value in [2] is given as -0.0095. For the same compound, the result (in data set [5]; in the data set on Lichtheimia corymbifera; in the data set with Aspergillus fumigatus; in the data set on Nakaseomyces glabratus; with Trichosporon asahii; in the data set with Pichia kudriavzevii) was inactive. Moreover, the result (in the data set on Candida tropicalis; in the data set on Candida albicans; in [6]; in [7]; with Klebsiella pneumoniae [8]; in the data set with Klebsiella pneumoniae [9]) was inactive. Moreover, the outcome (in the data set on Enterococcus sp.; in data set [10]; with Pseudomonas aeruginosa; with Escherichia coli; in the data set on Staphylococcus aureus; in [11]) was inactive.

`NC(=O)c1cncc(N)n1`: the MIC (against Mycobacterium avium [1]; in the data set with Mycobacterium avium [3]; with Mycobacterium kansasii; in data set [4]) was greater than 100 µg/mL in each case. Besides, in data set [2], the “log K” value is recorded as -0.7814. The outcome (in data set [5]; with Lichtheimia corymbifera; in the data set with Aspergillus fumigatus; in the data set with Nakaseomyces glabratus; with Trichosporon asahii; with Pichia kudriavzevii) was inactive. Moreover, the outcome (in the data set with Candida tropicalis; in the data set on Candida albicans; in [6]; in data set [7]; in the data set on Klebsiella pneumoniae [8]; with Klebsiella pneumoniae [9]) was inactive. Besides, the result (in the data set on Enterococcus sp.; in [10]; in the data set on Pseudomonas aeruginosa; in the data set on Escherichia coli; in the data set with Staphylococcus aureus; in data set [11]) was inactive.

With `CCCNc1cncc(C(N)=O)n1`, the MIC (against Mycobacterium avium [1]; with Mycobacterium avium [3]; against Mycobacterium kansasii; in data set [4]) was greater than 100 µg/mL in each case. Besides, the “log K” value in data set [2] is given as -0.4386. Moreover, the outcome (in data set [5]; in the data set on Lichtheimia corymbifera; in the data set with Aspergillus fumigatus; with Nakaseomyces glabratus; in the data set with Trichosporon asahii; in the data set on Pichia kudriavzevii) was inactive. The outcome (with Candida tropicalis; with Candida albicans; in data set [6]; in data set [7]; in the data set on Klebsiella pneumoniae [8]; with Klebsiella pneumoniae [9]) was inactive. Also, the result (in the data set with Enterococcus sp.; in data set [10]; in the data set with Pseudomonas aeruginosa; in the data set with Escherichia coli; with Staphylococcus aureus; in data set [11]) was inactive.

In the case of `NNC(=O)c1ccncc1` [ISONIAZID], the MIC against Mycobacterium avium [1] was determined as 6.25 µg/mL (≈ 45.6 µM); with Mycobacterium avium [3], 12.5 µg/mL (≈ 91.1 µM); against Mycobacterium kansasii, 11 µM; in [4], 3 µM. Also, the “log K” value in data set [2] is -0.7432.

`CNc1cncc(C(N)=O)n1`: the result (in data set [5]; with Lichtheimia corymbifera; in the data set on Aspergillus fumigatus; in the data set on Nakaseomyces glabratus; with Trichosporon asahii; in the data set on Pichia kudriavzevii) was inactive. In addition, the result (in the data set with Candida tropicalis; with Candida albicans; in data set [6]; in data set [7]; in the data set on Klebsiella pneumoniae [8]; with Klebsiella pneumoniae [9]) was inactive. For the same compound, the result (in the data set on Enterococcus sp.; in data set [10]; with Pseudomonas aeruginosa; in the data set with Escherichia coli; in the data set with Staphylococcus aureus; in [11]) was inactive.

For `NC(=O)c1cnc(NCCc2ccccc2)cn1`, the minimum inhibitory concentration (MIC) was greater than 100 µg/mL against Mycobacterium avium [1], greater than 100 µg/mL in the data set with Mycobacterium avium [3], 100 µg/mL with Mycobacterium kansasii and 206 µM in data set [4]. Besides, in data set [2], the “log K” value is given as -0.0382. Moreover, the outcome (in data set [5]; in the data set on Lichtheimia corymbifera; with Aspergillus fumigatus; in the data set with Nakaseomyces glabratus; with Trichosporon asahii; in the data set with Pichia kudriavzevii) was inactive. For the same compound, the outcome (in the data set with Candida tropicalis; in the data set with Candida albicans; in data set [6]; in [7]; in the data set with Klebsiella pneumoniae [8]; with Klebsiella pneumoniae [9]) was inactive. The outcome (in the data set with Enterococcus sp.; in data set [10]; in the data set on Pseudomonas aeruginosa; in the data set with Escherichia coli; with Staphylococcus aureus; in data set [11]) was inactive.
